Laboratory results published in ChEMBL document CHEMBL5532695, “4-Trifluoromethyl bithiazoles as broad-spectrum antimicrobial agents for virus-related bacterial infections or co-infections” (RSC Med Chem, 2024).

Assays:
[1] = Cytotoxicity against human HeLa cells assessed as reduction in cell viability by MTT assay; type: toxicity, cell-based
Outline: (§1)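 MTT viability on HeLa or VeroE6 cells, run in parallel with the antiviral assays. CC50 from variable-slope sigmoidal dose–response regression.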

[2] = Cytotoxicity against african green monkey Vero E6 cells assessed as reduction in cell viability by MTT assay; type: toxicity, cell-based; details: chlorocebus sabaeus, Vero E6 cells (Vero C1008); outline: as §1
Bacillus subtilis [3] = experiment: Antibacterial activity against Bacillus subtilis ATCC 6633 assessed as reduction in microbial growth measured after 18 hrs by CLSI based broth microdilution method; type: functional
Outline: (§2)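 MIC by CLSI broth microdilution in Mueller–Hinton medium, triplicate. Inoculum 5 × 10^4 CFU per well. Compounds taken up in DMSO (50 mg mL−1 stock) and diluted in medium. Read after 18 h at 35 ± 2 °C.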

Bacillus subtilis [4] = experiment: Bactericidal activity against Bacillus subtilis ATCC 6633 assessed as reduction in microbial growth measured after 18 hrs by CLSI based broth microdilution method; type: functional
Outline: (§3)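 MBC by CLSI broth microdilution in Mueller–Hinton medium, triplicate. Inoculum 5 × 10^4 CFU per well. Read after 18 h at 35 ± 2 °C.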

Enterococcus faecalis [5] = experiment: Antibacterial activity against Enterococcus faecalis ATCC 29212 assessed as reduction in microbial growth measured after 18 hrs by CLSI based broth microdilution method; type: functional; outline: as §2
Streptococcus pyogenes [6] = experiment: Antibacterial activity against Streptococcus pyogenes ATCC 12344 assessed as reduction in microbial growth measured after 18 hrs by CLSI based broth microdilution method; type: functional; outline: as §2
Streptococcus pyogenes [7] = experiment: Bactericidal activity against Streptococcus pyogenes ATCC 12344 assessed as reduction in microbial growth measured after 18 hrs by CLSI based broth microdilution method; type: functional; outline: as §3
Staphylococcus aureus [8] = experiment: Antibacterial activity against Staphylococcus aureus ATCC 25923 assessed as reduction in microbial growth measured after 18 hrs by CLSI based broth microdilution method; type: functional; outline: as §2
Escherichia coli = experiment: Synergistic antibacterial activity against Escherichia coli CCUGT incubated for 18 to 24 hrs in presence of colistin by broth microdilution method; type: functional; details: time 18-24 hrs
Klebsiella pneumoniae = experiment: Synergistic antibacterial activity against Klebsiella pneumoniae ATCC 13833 incubated for 18 to 24 hrs in presence of colistin by broth microdilution method; type: functional; details: time 18-24 hrs
Acinetobacter baumannii = experiment: Synergistic antibacterial activity against Acinetobacter baumannii ATCC 17978 incubated for 18 to 24 hrs in presence of colistin by broth microdilution method; type: functional; details: time 18-24 hrs
Pseudomonas aeruginosa = experiment: Synergistic antibacterial activity against Pseudomonas aeruginosa ATCC 27853 incubated for 18 to 24 hrs in presence of colistin by broth microdilution method; type: functional; details: time 18-24 hrs
Zika virus = details: vero e6
rhinovirus A16 [9] = experiment: microbe, parasite or virus in culture; details: Rhinovirus A, HeLa, 48 h
enterovirus D68 [10] = experiment: microbe, parasite or virus in culture; details: Enterovirus D, HeLa, 48 h
[11] = target: Phosphatidylinositol 4-kinase beta (Homo sapiens, UniProt Q9UBF8); experiment: Inhibition of recombinant full length his tagged PI4KB (unknown origin) incubated for 10 mins in presence of ATP by ADP-glo kinase assay
Sequence of Phosphatidylinositol 4-kinase beta (Q9UBF8 whole entry): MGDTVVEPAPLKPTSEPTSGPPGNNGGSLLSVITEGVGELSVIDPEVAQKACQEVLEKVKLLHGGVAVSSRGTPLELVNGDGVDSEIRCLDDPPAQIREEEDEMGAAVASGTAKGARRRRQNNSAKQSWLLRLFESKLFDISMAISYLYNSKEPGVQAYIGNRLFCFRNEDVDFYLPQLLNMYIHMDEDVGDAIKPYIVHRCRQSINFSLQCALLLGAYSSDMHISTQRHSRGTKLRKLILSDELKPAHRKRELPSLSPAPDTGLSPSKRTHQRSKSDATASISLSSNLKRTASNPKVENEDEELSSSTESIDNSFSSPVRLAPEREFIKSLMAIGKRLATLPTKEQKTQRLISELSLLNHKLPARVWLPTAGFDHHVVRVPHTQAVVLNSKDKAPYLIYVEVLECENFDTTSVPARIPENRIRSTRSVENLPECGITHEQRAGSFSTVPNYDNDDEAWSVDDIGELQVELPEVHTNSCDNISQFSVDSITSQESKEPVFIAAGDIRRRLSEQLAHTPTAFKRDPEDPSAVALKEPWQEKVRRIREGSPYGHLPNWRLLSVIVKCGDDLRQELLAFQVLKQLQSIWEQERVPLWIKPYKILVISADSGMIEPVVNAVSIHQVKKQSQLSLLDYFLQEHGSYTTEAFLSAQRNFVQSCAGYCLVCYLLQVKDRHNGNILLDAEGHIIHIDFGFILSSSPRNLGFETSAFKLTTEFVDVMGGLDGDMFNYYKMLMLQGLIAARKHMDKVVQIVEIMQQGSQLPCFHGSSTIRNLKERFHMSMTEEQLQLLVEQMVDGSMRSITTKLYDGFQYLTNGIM

Enterococcus faecalis [12] = experiment: Bactericidal activity against Enterococcus faecalis ATCC 29212 assessed as reduction in microbial growth measured after 18 hrs by CLSI based broth microdilution method; type: functional; outline: as §3
Staphylococcus aureus [13] = experiment: Bactericidal activity against Staphylococcus aureus ATCC 25923 assessed as reduction in microbial growth measured after 18 hrs by CLSI based broth microdilution method; type: functional; outline: as §3
Staphylococcus aureus [14] = experiment: Antibacterial activity against methicillin-resistant Staphylococcus aureus ATCC 43300 assessed as reduction in microbial growth measured after 18 hrs by CLSI based broth microdilution method; type: functional
Outline: (§4)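 Gram-positive clinical isolates; compounds dissolved in DMSO (50 mg mL−1 stock) and diluted in medium; MIC by CLSI broth microdilution in Mueller–Hinton medium, inoculum 5 × 10^4 CFU per well, read after 18 h at 35 ± 2 °C; triplicate.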

Staphylococcus aureus [15] = experiment: Bactericidal activity against methicillin-resistant Staphylococcus aureus ATCC 43300 assessed as reduction in microbial growth measured after 18 hrs by CLSI based broth microdilution method; type: functional
Staphylococcus warneri [16] = experiment: Antibacterial activity against oxacillin-resistant Staphylococcus warneri SI-5/2011 assessed as reduction in microbial growth measured after 18 hrs by CLSI based broth microdilution method; type: functional; outline: as §4
Staphylococcus warneri [17] = experiment: Bactericidal activity against oxacillin-resistant Staphylococcus warneri SI-5/2011 assessed as reduction in microbial growth measured after 18 hrs by CLSI based broth microdilution method; type: functional
[18] = system: Staphylococcus haemolyticus; experiment: Antibacterial activity against oxacillin-resistant Staphylococcus haemolyticus SI-6/2011 assessed as reduction in microbial growth measured after 18 hrs by CLSI based broth microdilution method; type: functional; outline: as §4
[19] = system: Staphylococcus haemolyticus; experiment: Bactericidal activity against oxacillin-resistant Staphylococcus haemolyticus SI-6/2011 assessed as reduction in microbial growth measured after 18 hrs by CLSI based broth microdilution method; type: functional
[20] = system: Staphylococcus epidermidis; experiment: Antibacterial activity against linezolid-resistant Staphylococcus epidermidis SI-1266 assessed as reduction in microbial growth measured after 18 hrs by CLSI based broth microdilution method; type: functional; outline: as §4
[21] = system: Staphylococcus epidermidis; experiment: Bactericidal activity against linezolid-resistant Staphylococcus epidermidis SI-1266 assessed as reduction in microbial growth measured after 18 hrs by CLSI based broth microdilution method; type: functional
Enterococcus faecium [22] = experiment: Antibacterial activity against Vancomycin/teicoplanin resistant Enterococcus faecium SI-759 assessed as reduction in microbial growth measured after 18 hrs by CLSI based broth microdilution method; type: functional; outline: as §4
Enterococcus faecium [23] = experiment: Bactericidal activity against Vancomycin/teicoplanin resistant Enterococcus faecium SI-759 assessed as reduction in microbial growth measured after 18 hrs by CLSI based broth microdilution method; type: functional
Enterococcus faecium [24] = experiment: Antibacterial activity against Vancomycin resistant Enterococcus faecium SI-1831 assessed as reduction in microbial growth measured after 18 hrs by CLSI based broth microdilution method; type: functional; outline: as §4
Enterococcus faecium [25] = experiment: Bactericidal activity against Vancomycin resistant Enterococcus faecium SI-1831 assessed as reduction in microbial growth measured after 18 hrs by CLSI based broth microdilution method; type: functional
Enterococcus faecium [26] = experiment: Antibacterial activity against Vancomycin resistant Enterococcus faecium SI-3856B assessed as reduction in microbial growth measured after 18 hrs by CLSI based broth microdilution method; type: functional; outline: as §4
Enterococcus faecium [27] = experiment: Bactericidal activity against Vancomycin resistant Enterococcus faecium SI-3856B assessed as reduction in microbial growth measured after 18 hrs by CLSI based broth microdilution method; type: functional
rhinovirus A16 [28] = details: hela
enterovirus D68 [29] = details: hela

| SMILES | CC50 [1] [µM] | CC50 [2] [µM] | MIC (Bacillus subtilis [3]) [µg/mL] | MBC (Bacillus subtilis [4]) [µg/mL] | MIC (Enterococcus faecalis [5]) [µg/mL] | MIC (Streptococcus pyogenes [6]) [µg/mL] | MBC (Streptococcus pyogenes [7]) [µg/mL] | MIC (Staphylococcus aureus [8]) [µg/mL] | MAC (Escherichia coli) [µg/mL] | MAC (Klebsiella pneumoniae) [µg/mL] | MAC (Acinetobacter baumannii) [µg/mL] | MAC (Pseudomonas aeruginosa) [µg/mL] | IC50 (Zika virus) | IC50 (rhinovirus A16 [9]) [µM] | IC50 (enterovirus D68 [10]) [µM] | IC50 [11] | IC50 (rhinovirus A16 [28]) | IC50 (enterovirus D68 [29]) | other results |
| --- | --- | --- | --- | --- | --- | --- | --- | --- | --- | --- | --- | --- | --- | --- | --- | --- | --- | --- | --- |
| CC(C)(C)C(=O)Nc1nc(C(F)(F)F)c(-c2csc(Nc3ccc(O)c(C(=O)O)c3)n2)s1 | > 50 | > 50 | 32 | > 32 | > 32 | 16 | > 32 | > 32 | >64 | >64 | >64 | >64 | Not Active | 9.77 | 10 | – | – | – | – |
| O=C(Nc1nc(C(F)(F)F)c(-c2csc(Nc3ccc(O)c(C(=O)O)c3)n2)s1)c1ccccc1 | > 50 | > 50 | 16 | > 32 | 16 | 4 | 32 | 16 | >64 | >64 | >64 | >64 | Not Active | – | – | Not Active | Not Active | Not Active | MBC (Enterococcus faecalis [12]): > 32 µg/mL; MBC (Staphylococcus aureus [13]): 32 µg/mL; MIC (Staphylococcus aureus [14]): 32 µg/mL; MBC (Staphylococcus aureus [15]): > 64 µg/mL; MIC (Staphylococcus warneri [16]): 64 µg/mL; MBC (Staphylococcus warneri [17]): 64 µg/mL; MIC [18]: 32 µg/mL; MBC [19]: 64 µg/mL; MIC [20]: 32 µg/mL; MBC [21]: 64 µg/mL; MIC (Enterococcus faecium [22]): 16 µg/mL; MBC (Enterococcus faecium [23]): 64 µg/mL; MIC (Enterococcus faecium [24]): 32 µg/mL; MBC (Enterococcus faecium [25]): > 64 µg/mL; MIC (Enterococcus faecium [26]): 32 µg/mL; MBC (Enterococcus faecium [27]): > 64 µg/mL |
| O=C(O)c1cc(Nc2nc(-c3sc(NC(=O)c4ccccc4)nc3C(F)(F)F)cs2)cc(C(=O)O)c1 | > 50 | > 50 | > 32 | – | > 32 | > 32 | – | > 32 | >64 | >64 | >64 | >64 | Not Active | – | – | Not Active | Not Active | Not Active | – |
| CC(C)(C)C(=O)Nc1nc(C(F)(F)F)c(-c2csc(Nc3cc(C(=O)O)cc(C(=O)O)c3)n2)s1 | > 50 | > 50 | > 32 | – | > 32 | > 32 | – | > 32 | >64 | >64 | >64 | >64 | Not Active | – | 12.3 | Not Active | Not Active | – | – |
| COC(=O)c1cc(Nc2nc(-c3sc(NC(=O)c4ccccc4)nc3C(F)(F)F)cs2)cc(C(F)(F)F)c1 | 22.9 | > 50 | > 32 | – | > 32 | > 32 | – | > 32 | >64 | >64 | >64 | >64 | Not Active | 2.44 | – | Not Active | – | Not Active | – |
